Data: ChEMBL document CHEMBL4138104, “Indole carboxylic acid esters of melampomagnolide B are potent anticancer agents against both hematological and solid tumor cells” (Eur J Med Chem, 2017)

Columns and labels:
Format in all cases: functional
HT-29 = assay: Growth inhibition of human HT-29 cells incubated for 48 hrs by sulforhodamine B assay; details: HT-29, 48 h
Procedure, shortened: (§1)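 NCI-60 screen. Compounds were dosed at five concentrations spanning 10^-4 to 10^-8 M for 48 h at 37 °C. Cells were TCA-fixed, stained with 0.4% SRB and read at 515 nm against time-zero and vehicle controls. GI50 is the concentration giving a 50% reduction in net protein increase.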

UACC-62 = assay: Growth inhibition of human UACC62 cells incubated for 48 hrs by sulforhodamine B assay; details: UACC-62, 48 h
Procedure, shortened: (§2)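 NCI-60 screen run at NCI. Cells grown in RPMI medium with 5% FBS and 2 mM L-glutamine, plated at 5,000–40,000 cells/well, and preincubated 24 h at 37 °C. Time-zero plates were TCA-fixed. Compounds came from DMSO stocks and were tested at five concentrations from 10^-4 to 10^-8 M for 48 h. Cells were then TCA-fixed, stained with 0.4% SRB, and OD read at 515 nm. GI50 is the concentration giving a 50% reduction in net protein increase versus control.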

SNB-19 = assay: Growth inhibition of human SNB19 cells incubated for 48 hrs by sulforhodamine B assay; details: SNB-19, 48 h; procedure, shortened: as §2
RXF 393 = assay: Growth inhibition of human RXF393 cells incubated for 48 hrs by sulforhodamine B assay; details: RXF 393, 48 h; procedure, shortened: as §1
HL-60(TB) = assay: Growth inhibition of human HL-60(TB) cells incubated for 48 hrs by sulforhodamine B assay; details: HL-60, 48 h
Procedure, shortened: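 Performed at NCI's 60-line screen. Cells grown in RPMI with 5% FBS and 2 mM L-glutamine, plated 5,000–40,000 cells/well and incubated 24 h at 37 °C before compound addition. DMSO stocks were diluted in medium with gentamicin, and five concentrations spanning 10^-4 to 10^-8 M were tested. Exposure was 48 h. Cells were fixed with TCA, stained with SRB, and read at 515 nm. GI50 taken from log dose-response curves as 50% reduction in net protein increase versus control.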

HCT-116 = assay: Growth inhibition of human HCT116 cells incubated for 48 hrs by sulforhodamine B assay; details: HCT-116, 48 h; procedure, shortened: as §1
NCI-H460 = assay: Growth inhibition of human NCI-H460 cells incubated for 48 hrs by sulforhodamine B assay; details: NCI-H460, 48 h; procedure, shortened: as §1
SK-OV-3 = assay: Growth inhibition of human SKOV3 cells incubated for 48 hrs by sulforhodamine B assay; details: SK-OV-3, 48 h; procedure, shortened: as §1
A498 = assay: Growth inhibition of human A498 cells incubated for 48 hrs by sulforhodamine B assay; details: A498, 48 h; procedure, shortened: as §1
Malme-3M = assay: Growth inhibition of human MALME-3M cells incubated for 48 hrs by sulforhodamine B assay; procedure, shortened: as §1
CCRF-CEM = assay: Growth inhibition of human CCRF-CEM cells incubated for 48 hrs by sulforhodamine B assay; procedure, shortened: as §1
SF-268 = assay: Growth inhibition of human SF268 cells incubated for 48 hrs by sulforhodamine B assay; details: SF-268, 48 h; procedure, shortened: as §1
SF-295 = assay: Growth inhibition of human SF295 cells incubated for 48 hrs by sulforhodamine B assay; details: SF-295, 48 h; procedure, shortened: as §1
A549 = assay: Growth inhibition of human A549/ATCC cells incubated for 48 hrs by sulforhodamine B assay; details: A549, 48 h; procedure, shortened: as §1
KM12 = assay: Growth inhibition of human KM12 cells incubated for 48 hrs by sulforhodamine B assay; details: KM12, 48 h; procedure, shortened: as §1
U-251 = assay: Growth inhibition of human U251 cells incubated for 48 hrs by sulforhodamine B assay; details: U-251, 48 h; procedure, shortened: as §2
SW-620 = assay: Growth inhibition of human SW620 cells incubated for 48 hrs by sulforhodamine B assay; details: SW-620, 48 h; procedure, shortened: as §2
NCI-H23 = assay: Growth inhibition of human NCI-H23 cells incubated for 48 hrs by sulforhodamine B assay; details: NCI-H23, 48 h; procedure, shortened: as §1
NCI-H322M = assay: Growth inhibition of human NCI-H322M cells incubated for 48 hrs by sulforhodamine B assay; procedure, shortened: as §1
MOLT-4 = assay: Growth inhibition of human MOLT4 cells incubated for 48 hrs by sulforhodamine B assay; details: MOLT-4, 48 h; procedure, shortened: as §1
NCI-H226 = assay: Growth inhibition of human NCI-H226 cells incubated for 48 hrs by sulforhodamine B assay; details: NCI-H226, 48 h; procedure, shortened: as §1
HOP-92 = assay: Growth inhibition of human HOP92 cells incubated for 48 hrs by sulforhodamine B assay; details: HOP-92, 48 h; procedure, shortened: as §1
MCF7 = assay: Growth inhibition of human MCF7 cells incubated for 48 hrs by sulforhodamine B assay; details: MCF7, 48 h; procedure, shortened: as §1
RPMI-8226 = assay: Growth inhibition of human RPMI8226 cells incubated for 48 hrs by sulforhodamine B assay; details: RPMI-8226, 48 h; procedure, shortened: as §1
OVCAR-8 = assay: Growth inhibition of human OVCAR8 cells incubated for 48 hrs by sulforhodamine B assay; details: OVCAR-8, 48 h; procedure, shortened: as §1
UACC-257 = assay: Growth inhibition of human UACC257 cells incubated for 48 hrs by sulforhodamine B assay; details: UACC-257, 48 h; procedure, shortened: as §2
SK-MEL-28 = assay: Growth inhibition of human SK-MEL-28 cells incubated for 48 hrs by sulforhodamine B assay; details: SK-MEL-28, 48 h; procedure, shortened: as §1
LOX IMVI = assay: Growth inhibition of human LOXIMVI cells incubated for 48 hrs by sulforhodamine B assay; procedure, shortened: as §1
UO-31 = assay: Growth inhibition of human UO31 cells incubated for 48 hrs by sulforhodamine B assay; details: UO-31, 48 h; procedure, shortened: as §2
[1] = Cytotoxicity against human M9-ENL1 cells assessed as reduction in cell viability by trypan blue staining-based assay
Procedure, shortened: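 M9-ENL1 AML cells (MLL-ENL-transduced human blood cells) plated at 10^6 cells/mL in alpha-MEM with 5% human plasma, 20% FBS, SCF, IL-3, IL-7 and FLT3. Drug diluted from DMSO stock into PBS, final DMSO ≤0.5%. After 24 h exposure, dead cells assessed by trypan blue and by flow cytometry (Annexin V/PI or Annexin V/7-AAD). Viability normalized to vehicle; EC50 from dose-response curves; triplicate.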

NCI/ADR-RES = assay: Growth inhibition of human NCI/ADR-RES cells incubated for 48 hrs by sulforhodamine B assay; procedure, shortened: as §1
OVCAR-5 = assay: Growth inhibition of human OVCAR5 cells incubated for 48 hrs by sulforhodamine B assay; details: OVCAR-5, 48 h; procedure, shortened: as §1
HCT-15 = assay: Growth inhibition of human HCT15 cells incubated for 48 hrs by sulforhodamine B assay; details: HCT-15, 48 h; procedure, shortened: as §1
SF-539 = assay: Growth inhibition of human SF539 cells incubated for 48 hrs by sulforhodamine B assay; details: SF-539, 48 h; procedure, shortened: as §1
NCI-H522 = assay: Growth inhibition of human NCI-H522 cells incubated for 48 hrs by sulforhodamine B assay; details: NCI-H522, 48 h; procedure, shortened: as §1
HCC 2998 = assay: Growth inhibition of human HCC2998 cells incubated for 48 hrs by sulforhodamine B assay; details: HCC 2998, 48 h; procedure, shortened: as §1
SN12C = assay: Growth inhibition of human SN12C cells incubated for 48 hrs by sulforhodamine B assay; procedure, shortened: as §1

SMILES	GI50 (HT-29) [nM]	GI50 (UACC-62) [nM]	GI50 (SNB-19) [nM]	GI50 (RXF 393) [nM]	GI50 (HL-60(TB)) [nM]	GI50 (HCT-116) [nM]	GI50 (NCI-H460) [nM]	GI50 (SK-OV-3) [nM]	GI50 (A498) [nM]	GI50 (Malme-3M) [nM]	GI50 (CCRF-CEM) [nM]	GI50 (SF-268) [nM]	GI50 (SF-295) [nM]	GI50 (A549) [nM]	GI50 (KM12) [nM]	GI50 (U-251) [nM]	GI50 (SW-620) [nM]	GI50 (NCI-H23) [nM]	GI50 (NCI-H322M) [nM]	GI50 (MOLT-4) [nM]	other results
C=C1C(=O)O[C@@H]2[C@H]3O[C@]3(C)CC/C=C(/COC(=O)c3cn(C)c4ccccc34)CC[C@@H]12	520	1260	1590	580	1540	1020	1730	4330	1590	1620	210	1300	2410	1820	1830	1420	300	1930	3010	570	GI50 (NCI-H226): 1480 nM; GI50 (HOP-92): 360 nM; GI50 (MCF7): 400 nM; GI50 (RPMI-8226): 210 nM; GI50 (OVCAR-8): 800 nM; GI50 (UACC-257): 1320 nM; GI50 (SK-MEL-28): 1550 nM; GI50 (LOX IMVI): 220 nM; GI50 (UO-31): 770 nM; EC50 [1]: 7200 nM; GI50 (NCI/ADR-RES): 2150 nM; GI50 (OVCAR-5): 1560 nM; GI50 (HCT-15): 530 nM; GI50 (SF-539): 740 nM; GI50 (NCI-H522): 390 nM; GI50 (HCC 2998): 1810 nM; GI50 (SN12C): 710 nM
C=C1C(=O)O[C@@H]2[C@H]3O[C@]3(C)CC/C=C(/COC(=O)c3cc4ccccc4[nH]3)CC[C@@H]12	270	1470	1600	1070	540	190	1730	1650	1740	1560	280	1590	1710	2060	2050	1890	250	1690	1680	1510	GI50 (NCI-H226): 1470 nM; GI50 (HOP-92): 480 nM; GI50 (MCF7): 300 nM; GI50 (RPMI-8226): 260 nM; GI50 (OVCAR-8): 1990 nM; GI50 (UACC-257): 1610 nM; GI50 (SK-MEL-28): 1290 nM; GI50 (LOX IMVI): 180 nM; GI50 (UO-31): 880 nM; EC50 [1]: 1100 nM; GI50 (NCI/ADR-RES): 2200 nM; GI50 (OVCAR-5): 1140 nM; GI50 (HCT-15): 210 nM; GI50 (SF-539): 1320 nM; GI50 (NCI-H522): 750 nM; GI50 (HCC 2998): 2140 nM; GI50 (SN12C): 1740 nM
